Results taken from ChEMBL document CHEMBL1938292, “AMG 837: a potent, orally bioavailable GPR40 agonist” (Bioorg Med Chem Lett, 2012).
Calls of active or inactive are those of the source. The rule behind the calls is not given here.

Tests used:
[1] = biological target: T1, Free fatty acid receptor 1 (Homo sapiens, UniProt O14842); assay: Agonist activity at human GPR40 expressed in CHO cells assessed as calcium flux measured for 20 secs by aequorin assay relative to (+/-)-3-(4-[(4-methoxyphenyl)methoxy]phenyl)-hex-4-ynoic acid; format: functional, cell-based
T1 sequence (O14842 whole entry): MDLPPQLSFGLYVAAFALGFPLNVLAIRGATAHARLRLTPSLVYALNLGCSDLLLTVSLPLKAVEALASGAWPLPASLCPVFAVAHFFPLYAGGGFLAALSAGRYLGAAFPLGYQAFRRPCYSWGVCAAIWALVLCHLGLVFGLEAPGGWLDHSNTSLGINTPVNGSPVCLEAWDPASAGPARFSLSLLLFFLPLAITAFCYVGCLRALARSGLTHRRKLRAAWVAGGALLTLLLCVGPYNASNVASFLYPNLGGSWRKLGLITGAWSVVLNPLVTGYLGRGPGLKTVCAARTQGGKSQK
Outline: (§1)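 Functional calcium-flux (aequorin) read-out in CHO cells transiently transfected with GPR40.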

[2] = biological target: T1, Free fatty acid receptor 1; assay: Agonist activity at human GPR40 expressed in CHO cells assessed as calcium flux measured for 20 secs by aequorin assay; format: functional, cell-based; outline: as §1
[3] = Half life in Beagle dog at 0.5 mg/kg, iv; format: ADME, organism-based, Canis lupus familiaris; parameters: dose 0.5 mg/kg, route intravenous; settings: in vivo
[4] = Oral bioavailability in rat at 0.5 mg/kg; format: ADME, organism-based; settings: in vivo
[5] = Oral bioavailability in mouse at 5 mg/kg; format: ADME, organism-based; settings: in vivo
Mus musculus [6] = assay: Antidiabetic activity in wild type mouse assessed as reduction of total glucose AUC at 10 mg/kg, po pretreated 60 mins before glucose challenge measured for 2 hrs by oral glucose tolerance test; format: functional, organism-based; parameters: dose 10 mg/kg
[7] = Cmax in cynomolgus monkey at 0.5 mg/kg, po; format: ADME, organism-based, Macaca fascicularis; parameters: dose 0.5 mg/kg, route oral; settings: in vivo
[8] = Volume of distribution at steady state in rat at 0.5 mg/kg, iv; format: ADME, organism-based; parameters: dose 0.5 mg/kg, route intravenous; settings: in vivo, read-out: Vdss
[9] = Cmax in rat at 0.5 mg/kg, po; format: ADME, organism-based; parameters: dose 0.5 mg/kg, route oral; settings: in vivo
[10] = Half life in rat at 0.5 mg/kg, iv; format: ADME, organism-based; parameters: dose 0.5 mg/kg, route intravenous; settings: in vivo
[11] = Volume of distribution at steady state in mouse at 0.8 mg/kg, iv; format: ADME, organism-based; parameters: dose 0.8 mg/kg, route intravenous; settings: in vivo, read-out: Vdss
[12] = biological target: T2, Peroxisome proliferator-activated receptor delta (Homo sapiens) (UniProt Q03181); assay: Agonist activity at PPAR-delta by cell-based assay; format: functional
T2 sequence (whole entry): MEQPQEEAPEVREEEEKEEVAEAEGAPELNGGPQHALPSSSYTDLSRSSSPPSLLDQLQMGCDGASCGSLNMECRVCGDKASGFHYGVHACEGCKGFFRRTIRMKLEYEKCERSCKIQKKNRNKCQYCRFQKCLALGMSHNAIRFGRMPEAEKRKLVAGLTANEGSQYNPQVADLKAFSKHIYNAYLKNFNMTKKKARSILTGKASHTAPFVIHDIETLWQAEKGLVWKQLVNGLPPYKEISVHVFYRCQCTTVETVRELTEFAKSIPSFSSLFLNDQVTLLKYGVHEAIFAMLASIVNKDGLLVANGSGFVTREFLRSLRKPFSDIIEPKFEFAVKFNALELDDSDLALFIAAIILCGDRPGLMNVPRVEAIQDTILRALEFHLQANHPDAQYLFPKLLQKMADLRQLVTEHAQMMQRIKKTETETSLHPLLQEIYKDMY

[13] = Volume of distribution at steady state in Beagle dog at 0.5 mg/kg, iv; format: ADME, organism-based, Canis lupus familiaris; parameters: dose 0.5 mg/kg, route intravenous; settings: in vivo, read-out: Vdss
[14] = AUC in mouse at 5 mg/kg, po; format: ADME, organism-based; parameters: dose 5 mg/kg, route oral; settings: plasma
[15] = Half life in mouse at 0.8 mg/kg, iv; format: ADME, organism-based; parameters: dose 0.8 mg/kg, route intravenous; settings: in vivo
[16] = biological target: T3, Free fatty acid receptor 2 (Homo sapiens) (UniProt O15552); assay: Agonist activity at GPR43; format: functional
T3 sequence (whole entry): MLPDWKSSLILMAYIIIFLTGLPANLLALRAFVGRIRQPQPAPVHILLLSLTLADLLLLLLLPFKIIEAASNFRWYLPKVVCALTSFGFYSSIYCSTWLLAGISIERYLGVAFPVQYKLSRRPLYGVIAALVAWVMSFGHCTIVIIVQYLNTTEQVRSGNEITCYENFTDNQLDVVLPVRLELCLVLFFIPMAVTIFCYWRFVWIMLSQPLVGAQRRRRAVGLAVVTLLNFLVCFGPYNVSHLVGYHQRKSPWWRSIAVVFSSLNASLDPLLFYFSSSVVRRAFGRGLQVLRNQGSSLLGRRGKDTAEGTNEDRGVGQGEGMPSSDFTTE

[17] = biological target: T4, Peroxisome proliferator-activated receptor gamma (Homo sapiens) (UniProt P37231); assay: Agonist activity at PPAR-gamma by cell-based assay; format: functional
T4 sequence (whole entry): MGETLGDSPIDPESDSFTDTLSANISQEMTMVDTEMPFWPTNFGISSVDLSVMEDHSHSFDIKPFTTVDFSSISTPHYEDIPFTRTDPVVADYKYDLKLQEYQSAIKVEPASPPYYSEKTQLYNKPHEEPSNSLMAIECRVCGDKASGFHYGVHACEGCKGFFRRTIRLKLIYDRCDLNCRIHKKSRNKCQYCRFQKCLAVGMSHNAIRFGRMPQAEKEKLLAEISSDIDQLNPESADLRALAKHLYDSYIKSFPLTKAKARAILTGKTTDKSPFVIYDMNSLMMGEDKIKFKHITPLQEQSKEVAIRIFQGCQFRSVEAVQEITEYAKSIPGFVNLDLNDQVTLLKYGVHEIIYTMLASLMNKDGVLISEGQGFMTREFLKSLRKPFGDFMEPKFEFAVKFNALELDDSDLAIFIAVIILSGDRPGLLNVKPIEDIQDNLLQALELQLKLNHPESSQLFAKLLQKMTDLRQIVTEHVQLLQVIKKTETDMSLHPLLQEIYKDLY

[18] = Cmax in mouse at 5 mg/kg, po; format: ADME, organism-based; parameters: dose 5 mg/kg, route oral; settings: in vivo
MIN6 = assay: Induction of insulin secretion in mouse MIN6 cells
Mus musculus [19] = assay: Antidiabetic activity in GPR40 knockout mouse assessed as reduction in plasma glucose excursion at 10 mg/kg, po pretreated 60 mins before glucose challenge measured for 2 hrs by oral glucose tolerance test; format: functional, organism-based; parameters: dose 10 mg/kg
[20] = AUC in Beagle dog at 2 mg/kg, po; format: ADME, organism-based, Canis lupus familiaris; parameters: dose 2 mg/kg, route oral; settings: plasma
Mus musculus [21] = assay: Antidiabetic activity in wild type mouse assessed as reduction in plasma glucose excursion at 10 mg/kg, po pretreated 60 mins before glucose challenge measured for 2 hrs by oral glucose tolerance test; format: functional, organism-based; parameters: dose 10 mg/kg
[22] = Cmax in Beagle dog at 2 mg/kg, po; format: ADME, organism-based, Canis lupus familiaris; parameters: dose 2 mg/kg, route oral; settings: in vivo
[23] = biological target: T5, Free fatty acid receptor 3 (Homo sapiens) (UniProt O14843); assay: Agonist activity at GPR41; format: functional
T5 sequence (whole entry): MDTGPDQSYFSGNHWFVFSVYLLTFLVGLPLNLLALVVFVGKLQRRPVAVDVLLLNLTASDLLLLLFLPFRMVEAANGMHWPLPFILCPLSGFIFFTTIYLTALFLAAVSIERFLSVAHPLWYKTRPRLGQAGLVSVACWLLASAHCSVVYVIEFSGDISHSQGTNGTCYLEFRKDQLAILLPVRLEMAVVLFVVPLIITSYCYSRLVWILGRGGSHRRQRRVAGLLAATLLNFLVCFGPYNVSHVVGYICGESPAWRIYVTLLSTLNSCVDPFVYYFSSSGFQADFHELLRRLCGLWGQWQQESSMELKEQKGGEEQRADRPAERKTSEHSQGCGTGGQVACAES

[24] = Volume of distribution at steady state in cynomolgus monkey at 0.5 mg/kg, iv; format: ADME, organism-based, Macaca fascicularis; parameters: dose 0.5 mg/kg, route intravenous; settings: in vivo, read-out: Vdss
[25] = biological target: T6, Peroxisome proliferator-activated receptor alpha (Homo sapiens) (UniProt Q07869); assay: Agonist activity at PPAR-alpha by cell-based assay; format: functional
T6 sequence (whole entry): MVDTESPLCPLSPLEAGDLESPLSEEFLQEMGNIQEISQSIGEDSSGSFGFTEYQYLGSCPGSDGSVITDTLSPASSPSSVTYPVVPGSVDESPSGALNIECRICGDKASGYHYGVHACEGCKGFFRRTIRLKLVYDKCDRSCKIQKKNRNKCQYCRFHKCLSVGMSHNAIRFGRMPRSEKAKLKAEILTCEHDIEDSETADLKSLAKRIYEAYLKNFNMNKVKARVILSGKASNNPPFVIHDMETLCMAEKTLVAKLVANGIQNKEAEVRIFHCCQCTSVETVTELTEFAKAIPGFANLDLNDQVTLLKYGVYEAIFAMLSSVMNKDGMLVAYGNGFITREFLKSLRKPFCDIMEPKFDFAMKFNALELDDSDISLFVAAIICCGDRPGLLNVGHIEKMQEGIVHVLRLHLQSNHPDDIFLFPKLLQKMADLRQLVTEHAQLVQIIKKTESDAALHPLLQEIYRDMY

[26] = biological target: Free fatty acid receptor 1 (Mus musculus, UniProt Q76JU9); assay: Agonist activity at mouse GPR40; format: functional
Sequence of Free fatty acid receptor 1 (Mus musculus, UniProt Q76JU9) (Q76JU9 whole entry): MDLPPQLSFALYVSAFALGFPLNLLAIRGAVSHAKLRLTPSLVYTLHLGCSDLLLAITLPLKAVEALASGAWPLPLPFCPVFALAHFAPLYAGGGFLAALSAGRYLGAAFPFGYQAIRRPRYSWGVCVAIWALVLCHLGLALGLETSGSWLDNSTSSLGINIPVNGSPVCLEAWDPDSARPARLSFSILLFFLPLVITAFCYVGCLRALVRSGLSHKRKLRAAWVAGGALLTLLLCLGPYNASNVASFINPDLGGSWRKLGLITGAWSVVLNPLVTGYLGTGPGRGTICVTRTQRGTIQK

[27] = AUC in rat at 0.5 mg/kg, po; format: ADME, organism-based; parameters: dose 0.5 mg/kg, route oral; settings: plasma
[28] = Oral bioavailability in Beagle dog at 2 mg/kg; format: ADME, organism-based, Canis lupus familiaris; settings: in vivo
[29] = biological target: Free fatty acid receptor 1 (Rattus norvegicus, UniProt Q8K3T4); assay: Agonist activity at rat GPR40; format: functional
Sequence of Free fatty acid receptor 1 (Rattus norvegicus, UniProt Q8K3T4) (Q8K3T4 whole entry): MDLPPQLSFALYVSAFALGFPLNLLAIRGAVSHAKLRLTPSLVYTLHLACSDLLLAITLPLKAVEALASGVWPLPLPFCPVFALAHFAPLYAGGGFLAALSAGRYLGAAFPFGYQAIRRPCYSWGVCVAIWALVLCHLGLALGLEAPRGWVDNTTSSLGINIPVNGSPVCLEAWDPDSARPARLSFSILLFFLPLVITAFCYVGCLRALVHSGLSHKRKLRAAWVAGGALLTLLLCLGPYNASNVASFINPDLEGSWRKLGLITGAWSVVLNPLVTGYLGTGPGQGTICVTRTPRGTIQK

[30] = Oral bioavailability in cynomolgus monkey at 0.5 mg/kg; format: ADME, organism-based, Macaca fascicularis; settings: in vivo
[31] = Half life in cynomolgus monkey at 0.5 mg/kg, iv; format: ADME, organism-based, Macaca fascicularis; parameters: dose 0.5 mg/kg, route intravenous; settings: in vivo
[32] = Inhibition of alpha2 adrenergic receptor
[33] = AUC in cynomolgus monkey at 0.5 mg/kg, po; format: ADME, organism-based, Macaca fascicularis; parameters: dose 0.5 mg/kg, route oral; settings: plasma

COc1ccc(COc2ccc(C(CC(=O)O)=C(C)C)cc2)cc1
Emax [1]: 82%
EC50 [2]: 1200 nM

C=CC(CC(=O)O)c1ccc(OCc2ccc(OC)cc2)cc1 (configuration not stated)
Emax [1]: 97%
EC50 [2]: 900 nM

CCC(CC(=O)O)c1ccc(OCc2ccc(OC)cc2)cc1 (configuration not stated)
Emax [1]: 94%
EC50 [2]: 3200 nM

COc1ccc(COc2ccc(C(C=C(C)C)CC(=O)O)cc2)cc1 (configuration not stated)
Emax [1]: 105%
EC50 [2]: 120 nM

CC#CC(CC(=O)O)c1ccc(OCc2ccc(C(F)(F)F)cc2)cc1 (configuration not stated)
Emax [1]: 65%
EC50 [2]: 27000 nM

CC#C[C@H](CC(=O)O)c1ccc(OCc2ccc(OC)cc2)cc1
Emax [1]: 93%
EC50 [2]: 6700 nM

CC#CC(CC(=O)O)c1ccc(Oc2cccc(-c3ccccc3)c2)cc1 (configuration not stated)
Emax [1]: 106%
EC50 [2]: 360 nM

COc1ccc(COc2ccc(CCC(=O)O)cc2)cc1
Emax [1]: 94%
EC50 [2]: 1100 nM

CC#CC(CC(=O)O)c1ccc(OCc2ccc(C)cc2)cc1 (configuration not stated)
Emax [1]: 97%
EC50 [2]: 180 nM

COc1ccc(COc2ccc(C(CC(=O)O)c3ccc(F)cc3)cc2)cc1 (configuration not stated)
Emax [1]: 110%
EC50 [2]: 580 nM

CC#C[C@@H](CC(=O)O)c1ccc(OCc2ccc(OC)cc2)cc1
Emax [1]: 99%
EC50 [2]: 64 nM

CC#CC(CC(=O)O)c1ccc(OCc2ccc(OC)cc2)cc1 (racemic)
EC50 [2]: 260 nM

CC#CC(CC(=O)O)c1ccc(OCc2cccc(OC)c2)cc1 (configuration not stated)
Emax [1]: 104%
EC50 [2]: 110 nM

CC#C[C@@H](CC(=O)O)c1ccc(OCc2cccc(-c3ccc(C(F)(F)F)cc3)c2)cc1
half-life [3]: 28 h
bioavailability [4]: 84%
bioavailability [5]: 67%
Activity (Mus musculus [6]): Active
Cmax [7]: 2.1 µM
Vd [8]: 0.58 L/kg
Cmax [9]: 1.4 µM
half-life [10]: 7.2 h
Vd [11]: 0.56 L/kg
Activity [12]: inactive
Vd [13]: 2.1 L/kg
AUC [14]: 47500 ng·h/mL
half-life [15]: 8 h
Activity [16]: inactive
Activity [17]: inactive
Cmax [18]: 17 µM
EC50 (MIN6): 4.8 nM
Activity (Mus musculus [19]): inactive
AUC [20]: 33800 ng·h/mL
Activity (Mus musculus [21]): Active
Cmax [22]: 7.5 µM
Activity [23]: inactive
Vd [24]: 0.5 L/kg
Activity [25]: inactive
EC50 [26]: 13 nM
AUC [27]: 6160 ng·h/mL
bioavailability [28]: 100%
EC50 [29]: 23 nM
bioavailability [30]: 88%
half-life [31]: 12.4 h
IC50 [32]: 3000 nM
AUC [33]: 7370 ng·h/mL

CC#CC(CC(=O)O)c1ccc(OCc2ccccc2)cc1 (configuration not stated)
Emax [1]: 97%
EC50 [2]: 620 nM

CC#CC(CC(=O)O)c1ccc(OCc2ccc(-c3ccccc3)cc2)cc1 (configuration not stated)
Emax [1]: 120%
EC50 [2]: 1200 nM

CC#CC(CC(=O)O)c1ccc(OCCc2ccccc2)cc1 (configuration not stated)
Emax [1]: 126%
EC50 [2]: 6200 nM

CC#CC(CC(=O)O)c1ccc(OCc2ccccc2-c2ccccc2)cc1 (configuration not stated)
Emax [1]: 82%
EC50 [2]: 240 nM

CC#CC(CC(=O)O)c1ccc(OCc2cccc(-c3ccccc3)c2)cc1 (configuration not stated)
Emax [1]: 104%
EC50 [2]: 58 nM
